Experimental data gathered from unrelated publications.
Target: Serine/threonine-protein kinase MRCK beta (CDC42BPB, Homo sapiens, UniProt Q9Y5S2)

SMILES	assay	conditions	remaining binding
CN(C)c1nccc(-c2cnn3ncccc23)n1	binding	1 µM	100%
Cc1cnc(Nc2ccc(C(=O)N3CCC(N4CCCC4)CC3)cc2)nc1-c1cc2ccccc2s1	binding, competition with immobilised ligand	1 µM	59%
c1cnn2ncc(-c3ccnc(N4CCC45COC5)n3)c2c1	binding	1 µM	94%
O=C(O)c1cc(-c2ccc(C3CCNCC3)cc2)c2ccc(-c3ccc(C(F)(F)F)cc3)cc2c1	cell-free assay, competition with immobilised ligand	1 µM	100%
N[C@H]1CCN(c2nccc(-c3cnn4ncccc34)n2)C1	binding	1 µM	88%
O=C(Nc1c[nH]nc1C(=O)NC1CCNCC1)c1cc(F)cc(F)c1	binding, competition with immobilised ligand	1 µM	100%
COc1ccnn2ncc(-c3ccnc(N(C)C)n3)c12	binding	1 µM	100%
COc1ccc2cc(OCC3(C(=O)O)CN(C(=O)c4ccc(F)cc4)C3)ccc2c1	cell-free assay, competition with immobilised ligand	1 µM	100%
O=C(NCCCN1CCOCC1)c1ccc(Nc2nccc(-c3cc4ccccc4s3)n2)cc1	binding, competition with immobilised ligand	1 µM	100%
CC(C)CC(=O)N1CCc2nc(-c3ccc(Br)cc3)nc(N(C)Cc3ccccc3)c2C1	cell-free assay, competition with immobilised ligand	0.1 µM	99%
CCN1CCN(Cc2ccc(C(=O)Nc3ccc(C)c(Oc4ccc5c(c4)CC(=O)N5)c3)cc2C(F)(F)F)CC1	binding, competition with immobilised ligand	1 µM	77%
FC(F)(F)Oc1cccc(-c2cnc3ccc(-c4ccncc4)nn23)c1	cell-free assay, competition with immobilised ligand	5 µM	22%
C[C@@H](c1ccc(-n2cnc3c(N)ncnc32)cc1)N1CCc2nn(C)c(Cc3ccccc3)c2C1=O	binding, competition with immobilised ligand	0.1 µM	89%
COCCOc1nc(-c2ccc(Cl)nc2)nc2c1CN(C(=O)c1ncn3ccccc13)CC2	cell-free assay, competition with immobilised ligand	0.1 µM	100%
CN(CCCC(F)(F)F)c1nccc(-c2cnn3ncccc23)n1	binding	1 µM	63%
COc1cnc(Nc2cccc(S(N)(=O)=O)c2)nc1N1CCN(c2ccccc2)C(=O)C1	binding, competition with immobilised ligand	1 µM	100%
Cc1cc(-n2nc(Cc3cc(F)cc(C(F)(F)F)c3)nc2C)ccc1C(N)=O	cell-free assay, competition with immobilised ligand	1 µM	100%
O=C(c1ccc(Nc2ncc(Cl)c(-c3ccc(Cl)s3)n2)cc1)N1CCC(N2CCCC2)CC1	binding, competition with immobilised ligand	1 µM	92%
CN(c1nccc(-c2cnn3ncccc23)n1)C1CC1	binding	1 µM	86%
CNC(=O)c1ccc(Nc2ncc(C(F)(F)F)c(NCc3nccnc3N(C)S(C)(=O)=O)n2)cc1	cell-free assay, competition with immobilised ligand	0.1 µM	90%
